ChEMBL document CHEMBL4387787, “Cucurbalsaminones A-C, Rearranged Triterpenoids with a 5/6/3/6/5-Fused Pentacyclic Carbon Skeleton from Momordica balsamina, as Multidrug Resistance Reversers” (J Nat Prod, 2019)

Legend:
[1] = Antiproliferative activity against mouse L5178Y cells by MTT assay; format: cell-based; conditions: read-out: ID50 (the source's name)
Method in brief: (§1)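 MTT assay on parental L5178 mouse T-lymphoma cells and a subline transfected with pHa MDR1/A retrovirus (human ABCB1) and selected with colchicine. Cells were exposed to increasing concentrations from 0.26 to 133 μM. Other handling followed earlier reports.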

[2] = molecular target: T1, ATP-dependent translocase ABCB1 (Homo sapiens, UniProt P08183); experiment: Modulation of ABCB1 (unknown origin) expressed in mouse L5178Y-MDR cells assessed as multidrug resistance reversing activity by measuring fluorescence activity ratio at 2 uM by rhodamine-123 accumulation based flow cytometry (reference value: 1.1 No unit); format: cell-based
[3] = molecular target: T1, ATP-dependent translocase ABCB1; experiment: Modulation of ABCB1 (unknown origin) expressed in mouse L5178Y-MDR cells assessed as multidrug resistance reversing activity by measuring fluorescence activity ratio at 20 uM by rhodamine-123 accumulation based flow cytometry (reference value: 1.1 No unit); format: cell-based
[4] = molecular target: T1, ATP-dependent translocase ABCB1; experiment: Modulation of ABCB1 (unknown origin) expressed in mouse L5178Y-MDR cells assessed as multidrug resistance reversing activity by measuring fluorescence activity ratio at 0.2 uM by rhodamine-123 accumulation based flow cytometry (reference value: 1.1 No unit); format: cell-based
[5] = Antiproliferative activity against mouse L5178Y cells transfected with ABCB1 by MTT assay; format: ADME, cell-based; conditions: read-out: ID50 (the source's name); method in brief: as §1

T1 sequence (P08183 whole entry): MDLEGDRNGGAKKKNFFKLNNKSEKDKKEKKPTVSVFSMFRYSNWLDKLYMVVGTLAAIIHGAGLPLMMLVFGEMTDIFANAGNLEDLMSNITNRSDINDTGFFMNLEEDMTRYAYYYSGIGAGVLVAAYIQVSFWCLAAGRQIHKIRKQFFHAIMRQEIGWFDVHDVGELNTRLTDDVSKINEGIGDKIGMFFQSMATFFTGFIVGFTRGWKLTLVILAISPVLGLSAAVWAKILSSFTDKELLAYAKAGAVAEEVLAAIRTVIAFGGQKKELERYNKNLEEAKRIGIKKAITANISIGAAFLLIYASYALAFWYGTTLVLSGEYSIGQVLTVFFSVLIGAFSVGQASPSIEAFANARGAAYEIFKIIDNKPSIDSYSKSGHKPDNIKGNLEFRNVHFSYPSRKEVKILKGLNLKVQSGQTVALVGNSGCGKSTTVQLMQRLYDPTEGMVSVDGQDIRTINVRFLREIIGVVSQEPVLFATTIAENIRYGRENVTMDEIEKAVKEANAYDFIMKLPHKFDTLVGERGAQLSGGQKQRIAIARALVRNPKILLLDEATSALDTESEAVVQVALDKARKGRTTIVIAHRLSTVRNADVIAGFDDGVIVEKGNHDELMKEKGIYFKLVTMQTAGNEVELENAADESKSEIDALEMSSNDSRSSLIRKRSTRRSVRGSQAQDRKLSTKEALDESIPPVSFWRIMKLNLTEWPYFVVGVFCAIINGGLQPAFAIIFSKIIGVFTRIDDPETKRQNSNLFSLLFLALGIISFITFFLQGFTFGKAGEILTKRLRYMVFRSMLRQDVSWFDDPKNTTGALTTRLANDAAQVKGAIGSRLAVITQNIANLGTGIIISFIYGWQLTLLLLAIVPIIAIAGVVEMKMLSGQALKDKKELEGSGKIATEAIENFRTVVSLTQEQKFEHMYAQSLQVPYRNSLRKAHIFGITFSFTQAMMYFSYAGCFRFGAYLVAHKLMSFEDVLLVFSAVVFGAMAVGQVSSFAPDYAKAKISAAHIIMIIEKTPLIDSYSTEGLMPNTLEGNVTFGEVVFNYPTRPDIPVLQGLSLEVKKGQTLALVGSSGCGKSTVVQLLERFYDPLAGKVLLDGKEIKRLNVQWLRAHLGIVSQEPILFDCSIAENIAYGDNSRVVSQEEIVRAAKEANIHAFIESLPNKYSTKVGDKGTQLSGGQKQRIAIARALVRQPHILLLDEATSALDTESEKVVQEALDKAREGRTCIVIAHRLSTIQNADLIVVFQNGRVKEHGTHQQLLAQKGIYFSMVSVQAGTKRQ

Compound | GI50 [1] [µM] | Ratio [2] | Ratio [3] | Ratio [4] | GI50 [5] [µM]
CC(=O)C[C@@H](C)[C@H]1CC[C@@]2(C)[C@@H]3C(=O)[C@@H]4C(C)(C)[C@@]45C(=O)CC[C@H]5[C@]3(C)CC[C@]12C | 72.2 | 14.2 | 87.5 | 1.4 | 68.3
C=C(C)/C=C/C[C@@H](C)[C@H]1CC[C@@]2(C)[C@@H]3C(=O)[C@@H]4C(C)(C)[C@@]45C(=O)CC[C@H]5[C@]3(C)CC[C@]12C | 20.7 | 62.2 | 117.7 | 3.1 | 37.6
CC(C)=CC(=O)C[C@@H](C)[C@H]1CC[C@@]2(C)[C@@H]3C(=O)[C@@H]4C(C)(C)[C@@]45C(=O)CC[C@H]5[C@]3(C)CC[C@]12C | > 100 | 76.7 | 105.5 | 5.9 | > 100
